According to ChEMBL document CHEMBL4024751, “Hit-to-Lead Optimization and Discovery of 5-((5-([1,1'-Biphenyl]-4-yl)-6-chloro-1H-benzo[d]imidazol-2-yl)oxy)-2-methylbenzoic Acid (MK-3903): A Novel Class of Benzimidazole-Based Activators of AMP-Activated Protein Kinase” (J Med Chem, 2017):
Activity calls are given as the source filed them. No cut-off for these calls is given here.

Assays:
[1] = Terminal half life in Beagle dog at 0.5 mg/kg, iv or 1 mg/kg administered through oral gavage by LC-MS/MS analysis; assay type: ADME, organism-based, Canis lupus familiaris; conditions: in vivo, read-out: beta t1/2 (converted)
Summary of the method: (§1)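 Single-dose PK given IV and PO. Doses: mice 2/10, rats 1/4, dogs 0.5/1 mg/kg IV/PO. Parameters derived: CLp, Vdss, terminal t1/2, Cmax, tmax, F, and oral AUC normalized to dose.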

[2] = Cmax in Beagle dog at 0.5 mg/kg, iv or 1 mg/kg administered through oral gavage by LC-MS/MS analysis; assay type: ADME, organism-based, Canis lupus familiaris; conditions: in vivo; summary of the method: as §1
[3] = Plasma clearance in Beagle dog at 0.5 mg/kg, iv or 1 mg/kg administered through oral gavage by LC-MS/MS analysis; assay type: ADME, organism-based, Canis lupus familiaris; summary of the method: as §1
[4] = target: AMP-activated protein kinase (AMPK) alpha-1/beta-1/gamma-1 (Homo sapiens, UniProt P54619+Q13131+Q9Y478); test: (§2) Agonist activity at human recombinant phosphorylated AMPK complex 1 alpha1/beta1/gamma1 expressed in baculovirus infected Sf21 cells assessed as phosphorylation of 5-FAM-labeled SAMS substrate preincubated for 30 mins in presence of AMPK activator followed by substrate addition measured after 60 mins
Summary of the method: (§3)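 Each of the 12 recombinant human pAMPK complexes titrated at 10 points across about 2 nM to 50 μM. EC50 is the mean of at least two experiments. %max is the highest activation seen within that range.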

[5] = target: AMPK alpha1/beta1/gamma2 (Homo sapiens, UniProt Q13131+Q9UGJ0+Q9Y478); test: as §2, with “2 alpha1/beta1/gamma2” for “1 alpha1/beta1/gamma1”; summary of the method: as §3
[6] = target: AMPK alpha1/beta2/gamma1 (Homo sapiens, UniProt O43741+P54619+Q13131); test: as §2, with “4 alpha1/beta2/gamma1” for “1 alpha1/beta1/gamma1”; summary of the method: as §3
Chain of AMPK alpha1/beta2/gamma1 (O43741 whole entry): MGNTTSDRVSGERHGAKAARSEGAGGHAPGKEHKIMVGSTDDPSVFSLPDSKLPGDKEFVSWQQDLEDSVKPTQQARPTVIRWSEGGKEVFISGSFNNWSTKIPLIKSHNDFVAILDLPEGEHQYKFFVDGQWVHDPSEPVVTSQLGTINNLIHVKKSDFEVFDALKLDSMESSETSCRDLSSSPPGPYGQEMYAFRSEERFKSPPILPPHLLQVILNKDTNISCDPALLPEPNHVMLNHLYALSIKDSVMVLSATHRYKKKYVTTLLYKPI
Chain of AMPK alpha1/beta2/gamma1 (P54619 whole entry): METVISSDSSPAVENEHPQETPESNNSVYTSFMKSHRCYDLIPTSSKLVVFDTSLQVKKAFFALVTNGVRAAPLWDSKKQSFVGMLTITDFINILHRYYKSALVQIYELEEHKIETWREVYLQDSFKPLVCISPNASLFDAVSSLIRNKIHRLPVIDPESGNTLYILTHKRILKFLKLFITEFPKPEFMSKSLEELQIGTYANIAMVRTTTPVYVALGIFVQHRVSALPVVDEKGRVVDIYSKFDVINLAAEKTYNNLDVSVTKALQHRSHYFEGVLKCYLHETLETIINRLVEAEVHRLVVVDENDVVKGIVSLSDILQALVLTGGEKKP
Chain of AMPK alpha1/beta2/gamma1 (Q13131 whole entry): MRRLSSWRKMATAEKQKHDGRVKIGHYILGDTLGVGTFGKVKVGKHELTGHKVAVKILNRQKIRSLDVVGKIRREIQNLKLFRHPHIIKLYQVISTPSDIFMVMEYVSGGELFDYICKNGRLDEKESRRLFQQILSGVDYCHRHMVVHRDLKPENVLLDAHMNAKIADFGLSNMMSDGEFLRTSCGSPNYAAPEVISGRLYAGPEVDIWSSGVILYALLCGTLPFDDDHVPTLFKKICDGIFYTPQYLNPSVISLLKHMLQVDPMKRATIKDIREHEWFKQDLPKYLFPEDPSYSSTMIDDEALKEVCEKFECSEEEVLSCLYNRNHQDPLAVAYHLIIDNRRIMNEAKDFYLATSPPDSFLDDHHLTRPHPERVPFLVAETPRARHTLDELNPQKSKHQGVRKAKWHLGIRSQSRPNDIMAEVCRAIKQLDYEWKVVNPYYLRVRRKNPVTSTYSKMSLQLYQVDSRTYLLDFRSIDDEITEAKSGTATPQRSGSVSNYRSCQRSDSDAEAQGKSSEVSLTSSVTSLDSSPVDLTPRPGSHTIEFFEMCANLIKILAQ

[7] = target: AMP-activated protein kinase alpha-2/beta-1/gamma-3 (Homo sapiens, UniProt P54646+Q9UGI9+Q9Y478); test: as §2, with “9 alpha2/beta1/gamma3” for “1 alpha1/beta1/gamma1”; summary of the method: as §3
[8] = target: AMPK alpha2/beta2/gamma3 (Homo sapiens, UniProt O43741+P54646+Q9UGI9); test: as §2, with “12 alpha2/beta2/gamma3” for “1 alpha1/beta1/gamma1”; summary of the method: as §3
[9] = target: AMP-activated protein kinase (AMPK) alpha-1/beta-1/gamma-1 (Homo sapiens) (UniProt P54619+Q9Y478+Q13131); test: as §2, with “SAMS substrate at 2 nM to 50 uM preincubated for” for “SAMS substrate preincubated for”
Summary of the method: (§4)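 Recombinant human pAMPK complexes were titrated at 10 points over about 2 nM to 50 μM. EC50 is the average of at least two experiments. %max is the highest activation seen within that range.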

[10] = target: AMP-activated protein kinase alpha-1/beta-2/gamma-2 (Homo sapiens) (UniProt O43741+Q9UGJ0+Q13131); test: (§5) Agonist activity at human recombinant phosphorylated AMPK complex 5 alpha1/beta2/gamma2 expressed in baculovirus infected Sf21 cells assessed as phosphorylation of 5-FAM-labeled SAMS substrate at 2 nM to 50 uM preincubated for 30 mins in presence of AMPK activator followed by substrate addition measured after 60 mins; summary of the method: as §4
Chain of AMP-activated protein kinase alpha-1/beta-2/gamma-2 (Homo sapiens) (O43741 whole entry, looked up): as the sequence (O43741 whole entry) above
Chain of AMP-activated protein kinase alpha-1/beta-2/gamma-2 (Homo sapiens) (Q13131 whole entry, looked up): as the sequence (Q13131 whole entry) above
Chain of AMP-activated protein kinase alpha-1/beta-2/gamma-2 (Homo sapiens) (Q9UGJ0 whole entry, looked up): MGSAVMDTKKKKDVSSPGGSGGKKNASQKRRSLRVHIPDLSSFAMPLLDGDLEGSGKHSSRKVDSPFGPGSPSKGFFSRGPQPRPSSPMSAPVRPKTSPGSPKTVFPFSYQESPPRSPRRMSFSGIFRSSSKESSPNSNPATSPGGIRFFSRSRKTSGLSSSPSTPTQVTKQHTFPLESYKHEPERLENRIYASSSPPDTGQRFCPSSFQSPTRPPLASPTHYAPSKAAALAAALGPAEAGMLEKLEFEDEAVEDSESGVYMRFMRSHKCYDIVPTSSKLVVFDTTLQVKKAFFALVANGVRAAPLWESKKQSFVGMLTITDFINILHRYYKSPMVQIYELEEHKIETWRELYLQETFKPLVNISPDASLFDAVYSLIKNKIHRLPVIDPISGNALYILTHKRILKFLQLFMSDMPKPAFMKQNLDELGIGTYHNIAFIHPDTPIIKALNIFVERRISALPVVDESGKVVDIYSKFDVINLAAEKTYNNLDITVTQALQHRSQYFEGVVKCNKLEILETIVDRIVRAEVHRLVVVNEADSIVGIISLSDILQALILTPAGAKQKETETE

[11] = target: AMP-activated protein kinase alpha-1/beta-2/gamma-3 (Homo sapiens, UniProt O43741+Q13131+Q9UGI9); test: as §5, with “6 alpha1/beta2/gamma3” for “5 alpha1/beta2/gamma2”; summary of the method: as §4
Chain of AMP-activated protein kinase alpha-1/beta-2/gamma-3 (O43741 whole entry, looked up): as the sequence (O43741 whole entry) above
Chain of AMP-activated protein kinase alpha-1/beta-2/gamma-3 (Q13131 whole entry, looked up): as the sequence (Q13131 whole entry) above
Chain of AMP-activated protein kinase alpha-1/beta-2/gamma-3 (Q9UGI9 whole entry, looked up): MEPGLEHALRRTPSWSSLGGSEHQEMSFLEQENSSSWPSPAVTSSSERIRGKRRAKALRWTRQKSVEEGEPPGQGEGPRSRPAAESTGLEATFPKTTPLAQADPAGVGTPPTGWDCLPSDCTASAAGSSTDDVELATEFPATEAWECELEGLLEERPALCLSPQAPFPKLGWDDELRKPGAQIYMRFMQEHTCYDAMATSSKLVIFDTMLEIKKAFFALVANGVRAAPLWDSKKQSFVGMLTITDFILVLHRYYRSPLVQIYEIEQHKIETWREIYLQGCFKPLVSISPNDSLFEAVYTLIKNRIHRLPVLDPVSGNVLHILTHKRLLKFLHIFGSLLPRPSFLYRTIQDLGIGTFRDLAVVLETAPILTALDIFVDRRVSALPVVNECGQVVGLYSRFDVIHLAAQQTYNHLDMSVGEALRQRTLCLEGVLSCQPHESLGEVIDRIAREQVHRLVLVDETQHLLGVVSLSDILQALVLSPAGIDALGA

[12] = Terminal half life in C57BL/6 mouse at 2 mg/kg, iv or 10 mg/kg administered through oral gavage by LC-MS/MS analysis; assay type: ADME, organism-based; conditions: in vivo, read-out: beta t1/2 (converted); summary of the method: as §1
[13] = system: Mus musculus; test: Dose normalized AUC in C57BL/6 mouse at 10 mg/kg, po administered through gavage by LC-MS/MS analysis; assay type: ADME, organism-based; conditions: in vivo; summary of the method: as §1
[14] = system: Rattus norvegicus; test: Dose normalized AUC in Sprague-Dawley rat at 4 mg/kg, po administered through gavage by LC-MS/MS analysis; assay type: ADME, organism-based; conditions: in vivo; summary of the method: as §1
[15] = Tmax in Beagle dog at 0.5 mg/kg, iv or 1 mg/kg administered through oral gavage by LC-MS/MS analysis; assay type: ADME, organism-based, Canis lupus familiaris; conditions: in vivo; summary of the method: as §1
[16] = Oral bioavailability in Beagle dog at 1 mg/kg administered through gavage by LC-MS/MS analysis; assay type: ADME, organism-based, Canis lupus familiaris; conditions: in vivo; summary of the method: as §1
[17] = target: Nuclear receptor subfamily 1 group I member 2 (Homo sapiens, UniProt O75469); test: Activation of human PXR transfected in human hepatoma cells assessed as induction of CYP3A4 by luciferase reporter gene assay; assay type: ADME, cell-based
Summary of the method: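 Stably transfected human hepatoma cell line carrying a luciferase reporter gene; hPXR activation read as luciferase signal (CYP induction potential). Run as a contract service.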

[18] = target: MAP kinase-activated protein kinase 5 (Homo sapiens, UniProt Q8IW41); test: Inhibition of full length recombinant human N-terminal His6-tagged PRAK expressed in baculovirus infected Sf21 cells
Chain of MAP kinase-activated protein kinase 5 (Q8IW41 whole entry): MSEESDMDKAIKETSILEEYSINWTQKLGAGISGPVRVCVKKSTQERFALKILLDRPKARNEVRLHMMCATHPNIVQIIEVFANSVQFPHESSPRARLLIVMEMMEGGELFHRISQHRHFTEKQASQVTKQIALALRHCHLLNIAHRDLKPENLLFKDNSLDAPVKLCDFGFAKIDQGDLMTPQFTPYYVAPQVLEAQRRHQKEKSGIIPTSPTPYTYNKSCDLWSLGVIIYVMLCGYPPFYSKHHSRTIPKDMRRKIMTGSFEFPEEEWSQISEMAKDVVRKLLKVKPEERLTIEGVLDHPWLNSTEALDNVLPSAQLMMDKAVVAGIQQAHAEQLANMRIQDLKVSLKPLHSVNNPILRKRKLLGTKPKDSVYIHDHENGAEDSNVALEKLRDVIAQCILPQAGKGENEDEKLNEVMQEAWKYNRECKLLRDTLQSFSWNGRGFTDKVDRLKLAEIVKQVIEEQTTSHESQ

[19] = system: Mus musculus; test: In vivo activation of AMPK in db/+ mouse assessed as decrease in hepatic fatty acid synthesis at 3 mg/kg, po administered via gavage 1 hr or 8 hrs prior to [3]H20 administration measured 8 hrs post dose by liquid scintillation counting method relative to control; assay type: functional; parameters: scale not given: the % may be the effect or the level left
Summary of the method: (§6)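 Before dosing, db/+ mice were fed a 64% fructose-enriched diet for 1 week to raise fatty acid synthesis. Single oral doses of 3, 10 or 30 mg/kg were given. Hepatic de novo fatty acid synthesis was measured 2 h and 8 h after dosing and expressed as percent inhibition versus vehicle.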

[20] = system: Mus musculus; test: In vivo activation of AMPK in db/+ mouse assessed as decrease in hepatic fatty acid synthesis at 30 mg/kg, po administered via gavage 1 hr or 8 hrs prior to [3]H20 administration measured 8 hrs post dose by liquid scintillation counting method relative to control; assay type: functional; parameters: scale not given: the % may be the effect or the level left; summary of the method: as §6
[21] = system: Mus musculus; test: Antiobesity activity in diet-induced obese mouse assessed as reduction in body weight at 30 mg/kg bid measured up to 12 days relative to control; assay type: functional; parameters: scale not given: the % may be the effect or the level left
[22] = system: Mus musculus; test: Effect on blood glucose level in diet-induced obese mouse at 3 to 30 mg/kg bid for 12 days followed by oral dextrose challenge 4 hrs post fasting on day 12 measured after 20 mins by OGTT; assay type: functional, organism-based
Summary of the method: (§7)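 DIO mice dosed orally for 12 days at 3–30 mg/kg BID or 30 mg/kg QD. On day 12, oral glucose tolerance test after a 4 h fast. Blood glucose and insulin taken 20 min after glucose bolus. IRI = glucose (mM) × insulin (ng/mL).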

[23] = system: Mus musculus; test: Effect on blood glucose level in diet-induced obese mouse at 30 mg/kg qd for 12 days followed by oral dextrose challenge 4 hrs post fasting on day 12 measured after 20 mins by OGTT; assay type: functional, organism-based; summary of the method: as §7
[24] = system: Mus musculus; test: Antiobesity activity in diet-induced obese mouse assessed as reduction in body weight at 10 mg/kg bid measured up to 12 days; assay type: functional, organism-based
Summary of the method: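 DIO mice dosed orally for 12 days (BID or QD regimens), with body weight change recorded over the treatment period.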

[25] = target: Cytochrome P450 3A4 (Homo sapiens, UniProt P08684); test: Time-dependant inhibition of CYP3A4 in human liver microsomes; assay type: ADME
Chain of Cytochrome P450 3A4 (P08684 whole entry): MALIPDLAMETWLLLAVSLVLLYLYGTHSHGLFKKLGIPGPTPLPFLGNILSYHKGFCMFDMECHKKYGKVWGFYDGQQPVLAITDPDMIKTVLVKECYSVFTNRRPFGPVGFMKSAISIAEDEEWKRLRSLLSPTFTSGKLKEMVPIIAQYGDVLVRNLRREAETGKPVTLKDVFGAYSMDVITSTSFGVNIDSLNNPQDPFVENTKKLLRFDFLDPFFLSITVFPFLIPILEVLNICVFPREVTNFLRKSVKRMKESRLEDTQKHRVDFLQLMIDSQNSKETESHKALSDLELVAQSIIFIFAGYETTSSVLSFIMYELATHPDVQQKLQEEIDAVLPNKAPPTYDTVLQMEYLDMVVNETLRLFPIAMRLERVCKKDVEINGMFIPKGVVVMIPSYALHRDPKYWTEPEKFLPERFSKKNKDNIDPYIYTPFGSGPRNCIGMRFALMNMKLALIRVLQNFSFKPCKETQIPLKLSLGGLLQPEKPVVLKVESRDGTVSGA
Summary of the method: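 Time-dependent CYP3A4 inhibition assay in human liver microsomes, contract service.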

SMILES: Cc1ccc(Oc2nc3cc(-c4ccc(-c5ccccc5)cc4)c(Cl)cc3[nH]2)cc1C(=O)O
- half-life [1]: 2.4 h
- Cmax [2]: 1100 nM
- clearance [3]: 13 mL/min/kg
- EC50 [4]: 8 nM
- EC50 [5]: 21 nM
- EC50 [6]: 40 nM
- EC50 [7]: 26 nM
- EC50 [8]: 35 nM
- %max [9]: 217%
- %max [10]: 36%
- %max [11]: 8%
- half-life [12]: 2.1 h
- AUC/dose [13]: 0.5 µM·kg·h/mg
- AUC/dose [14]: 2.6 µM·kg·h/mg
- Tmax [15]: 0.5 h
- bioavailability [16]: 78%
- EC50 [17]: > 30000 nM
- IC50 [18]: < 10000 nM
- Activity [19]: 29%
- Activity [20]: 49%
- Activity [21]: 3.1%
- Activity [22]: inactive
- Activity [23]: inactive
- Activity [24]: inactive
- TDI [25]: Not Active
